Experimental data reported in the EternaBench riboswitch data.

Test system: MS2 coat protein
Test: apparent Kd, MS2 coat protein; higher = weaker binding; RNA-MaP array
Summary of the method: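 Designed RNAs were produced on an Illumina sequencing chip by transcription of sequenced DNA templates. Binding to fluorescently labeled MS2 coat protein (1.5 nM to 3 μM) was measured at room temperature with or without input ligand. The apparent Kd is the median of per-cluster binding-curve fits. Designs were excluded when measured on fewer than 10 clusters.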

[1] = designed as: OFF switch for flavin mononucleotide, no ligand
[2] = ligand present: flavin mononucleotide, designed as: OFF switch for flavin mononucleotide
[3] = designed as: ON switch for flavin mononucleotide, no ligand
[4] = ligand present: flavin mononucleotide, designed as: ON switch for flavin mononucleotide
[5] = designed as: OFF switch for tryptophan, no ligand
[6] = ligand present: tryptophan, designed as: OFF switch for tryptophan
[7] = designed as: ON switch for theophylline, no ligand
[8] = ligand present: theophylline, designed as: ON switch for theophylline
[9] = designed as: ON switch for tryptophan, no ligand
[10] = ligand present: tryptophan, designed as: ON switch for tryptophan
[11] = designed as: OFF switch for theophylline, no ligand
[12] = ligand present: theophylline, designed as: OFF switch for theophylline

## AACGUCAACGUAAGGAUAUGCAGUAAGAGCGACAGGCAGAAGGUACAUGAGGAUCACCCAUGUUAACAGAACGG
[1]
  apparent Kd: 8.79 nM
[2]
  apparent Kd: 9.6 nM

## CGACUCCCAGAGAAGGCCGCAAACAUGAGGAUCACCCAUGUACUACCUGAGUCUCGGGCGGUACCGGAGGAUAUCUAGGCUCGC
[3]
  apparent Kd: 26.6 nM
[4]
  apparent Kd: 10.9 nM

## ACGAAUGUAGGAUAUACCAGUAGGAGAUGGGUAUCAGCACCACAUGAGGAUCACCCAUGUAGAAGGACACGUGA
[1]
  apparent Kd: 38.4 nM
[2]
  apparent Kd: 40.3 nM

## AAGCCACAUGAGGAUCACCCAUGUAAGGGUACCUGAGGAUAUCCGGCGGGACAGAAAGGAGGAGAAGGCAGAUCCA
[3]
  apparent Kd: 50.2 nM
[4]
  apparent Kd: 33 nM

## CCGCGCGUAGGAUAUACUAGUGUAUCAGUCGGUAUUGGAAAACAUGAGGAUCACCCAUGUAGAAGGACGCUAAU
[1]
  apparent Kd: 8.4 nM
[2]
  apparent Kd: 10.5 nM

## ACCCUGUGAGGAUAUAUGCGGUUUGAACCAGAUCAGAAAUAAUAGAAGGCACAUGAGGAUCACCCAUGUUUCUC
[1]
  apparent Kd: 27.9 nM
[2]
  apparent Kd: 22.8 nM

## UGAUACAUGAGGAUCACCCAUGUUGAUCCCGAGAAGUCCGUAAGAAGGACAGACACGAUGGAUCUGUAGGAUAUUACGACGGAC
[1]
  apparent Kd: 182 nM
[2]
  apparent Kd: 122 nM

## UCCCGACAUGAGGAUCACCCAUGUGGACAGUACACAGGAUAUUAACUCAUUACAAUAGAAUAAGAAGGGUGGUACC
[3]
  apparent Kd: 69.1 nM
[4]
  apparent Kd: 47.1 nM

## CAACUGCUUGAGCUUACUUAUUGGACUUCCCGAGGACCGGUACGGCCGCCACUCGCAGGGACACAUGAGGAUCACCCAUGUAAAG
[5]
  apparent Kd: 15.7 nM
[6]
  apparent Kd: 16.2 nM

## CAAUUUCGAAUAGAUACCAGCUGUCAUAAACACAUGAGGAUCACCCAUGUGCUUCUCGUCAGCCCUUGGCAGCUAUAACUAGAGC
[7]
  apparent Kd: 15.8 nM
[8]
  apparent Kd: 10 nM

## AGUGAGGUUCUAGGAUAUCUCCCUCGAGUGCAGCUACAUGAGGAUCACCCAUGUCAUGGGUGUCGAGAGAAGGAGAAGGGCUUA
[1]
  apparent Kd: 74.5 nM
[2]
  apparent Kd: 104 nM

## GCGGAACAUGAGGAUCACCCAUGUAAGGAUAUCGUGAGGGAACGGCAGCAACACUGAUCGAGAAGGUACAGGGC
[1]
  apparent Kd: 23 nM
[2]
  apparent Kd: 36.4 nM

## GCGUGACAUGAGGAUCACCCAUGUAGACUUGUGGAAGGAUAUACGAGAGUUCGAGUUAAGGUAGAAGGUCCCGAUG
[3]
  apparent Kd: 41.3 nM
[4]
  apparent Kd: 16.3 nM

## AAGAAAUUCUCACAUGAGGAUCACCCAUGUCCACACGACUAGAGAAGGGCCUUCUACGUGCACUGGCAGGAUAUCUAACCGGGA
[1]
  apparent Kd: 140 nM
[2]
  apparent Kd: 87.5 nM

## GCACGGGCGAUCGGCACUUUUACUAAUAUACGAGGACCGGUACGGCCGCCACUCGAGCUAAGACAUGAGGAUCACCCAUGUAACG
[5]
  apparent Kd: 26.2 nM
[6]
  apparent Kd: 49.3 nM

## GCGCCUCCCAAGGAUAUAACGCGUCUCUAAGGAUUAGAAGGUGGGACAUGAGGAUCACCCAUGUGACUCCUUUA
[1]
  apparent Kd: 7.31 nM
[2]
  apparent Kd: 7.37 nM

## GUGACUAAAUGCAAGGAUAUCCGCGGCGGUACAUGAGGAUCACCCAUGUCAAGAGUCCACUGGCAGGAGAAGGUGCCCUGCGUCAU
[3]
  apparent Kd: 7.57 nM
[4]
  apparent Kd: 6.07 nM

## AUCUGGAGAGGAUAUUGAUCGGAACACAUGAGGAUCACCCAUGUGAGCCCUCGUGUCCCUCAAGAAGGCUCGGGCG
[1]
  apparent Kd: 5.73 nM
[2]
  apparent Kd: 7.71 nM

## CGCUUGUUCAUAGGAUAUGCUAGGUAACUCAUGGUGAGUUGGGGAACAUGAGGAUCACCCAUGUGGCAGAAGGAUGGCGUUAAU
[1]
  apparent Kd: 65 nM
[2]
  apparent Kd: 55.3 nM

## AGGGCACAUGAGGAUCACCCAUGUAAGGAUAUGGACUUUUUUGCUGUAGUAAUCAUCUCCAGAAGGUACGUCUU
[1]
  apparent Kd: 24.4 nM
[2]
  apparent Kd: 19.6 nM

## GUUAGUCCACGAGGAUAUCGAAAUCGGCCCAGUGAAUUUUCACAUGAGGAUCACCCAUGUCAUAUCGAGAAGGCGUCUGAAAGC
[1]
  apparent Kd: 35.7 nM
[2]
  apparent Kd: 41.9 nM

## CAAAACUGAGGAUAUACAAAGAAAUGGAACAUAGUACAGUAACAUGAGGAUCACCCAUGUAGAAGGCAGGACUA
[1]
  apparent Kd: 6.01 nM
[2]
  apparent Kd: 6.6 nM

## AAGUUACACAAGAAGGAGGGCGACUUUUUCACAUGAGGAUCACCCAUGUAUCCUCUUGGAGGAACCUAGGAUAUUGCUAAGCGU
[1]
  apparent Kd: 175 nM
[2]
  apparent Kd: 170 nM

## GCCAAGGUAACAGGAUAUUCUAAAGACGUGAGAUACUAAAUAAACAUGAGGAUCACCCAUGUGAAGAAGAAGGGUUAAGAGUAC
[1]
  apparent Kd: 15.2 nM
[2]
  apparent Kd: 12.5 nM

## GAAGAUCCGUAAGAUACCAGUGCAGAUCGGCACAUGAGGAUCACCCAUGUAAAGCAAGAACACCCUUGGCAGCUUUCGUAACAAC
[7]
  apparent Kd: 158 nM
[8]
  apparent Kd: 10.3 nM

## ACACAUCCACAUGAGGAUCACCCAUGUAAACCGAAAUAGCACUAGGAUAUGGGACAAACAAUUCACCAGAAGGAGUAAAAGAAA
[3]
  apparent Kd: 52.7 nM
[4]
  apparent Kd: 23.8 nM

## AGCUUAAUUAUAGGAUAUGAGAGGACAUGAGGAUCACCCAUGUAGAUGUUUGCCACAUAGCCAGUUCAGAAGGAUAGAGCACCA
[1]
  apparent Kd: 24.9 nM
[2]
  apparent Kd: 19.4 nM

## GGCUUCCCAAGAGGAUAUGCGGUAAUUAUCUACAUGAGGAUCACCCAUGUUUUUAACUCAAGUCCGCAGAAGGCUUAAGGAUAU
[3]
  apparent Kd: 5.13 nM
[4]
  apparent Kd: 5 nM

## GCCCUGCGCCCGGGACCGGCAAGAUCCAUGCGAGGACCGGUACGGCCGCCACUCGCAGACGUACAUGAGGAUCACCCAUGUCCUC
[5]
  apparent Kd: 565 nM
[6]
  apparent Kd: 663 nM

## AGUAGACGAGGAUAUACGGGCAUAUUUGAUAAGAAGAACAGACAUGAGGAUCACCCAUGUAGAAGGCGAGGCUA
[1]
  apparent Kd: 11.1 nM
[2]
  apparent Kd: 10.6 nM

## CAAUACGAUGUCAGGAUAUUAUUUCAAGUAGACGGUAAGAAGGGACAUGAGGAUCACCCAUGUACGGAAUACGC
[1]
  apparent Kd: 6.35 nM
[2]
  apparent Kd: 6.32 nM

## CCAGCAUGGCAGACCAUACAUGAGGAUCACCCAUGUAGAAGCUAGGAUAUAAAUGUAACACACUAUUAGAAGGAGCGCUACCUU
[1]
  apparent Kd: 8.55 nM
[2]
  apparent Kd: 6.51 nM

## GCAGACAUGAGGAUCACCCAUGUACUUGGGCGAGGACCGGUACGGCCGCCACUCGUAGACUUGACGAGGAAAUGUUCUCGCAGGG
[9]
  apparent Kd: 22.4 nM
[10]
  apparent Kd: 19.1 nM

## AGUCGUACCAAGAAGGUACCCGGCUAAUGGUGGUAAGGAUAUUGUACGAACCCUAACAUGAGGAUCACCCAUGUCCACAGUGGG
[1]
  apparent Kd: 53.5 nM
[2]
  apparent Kd: 33 nM

## AAAAGGUCCGCUACAUGAGGAUCACCCAUGUAAAGGGUAAAUCAGGAUAUGGACGGGAGUCUUAACCAGAAGGGAUUACAGGUC
[3]
  apparent Kd: 31.6 nM
[4]
  apparent Kd: 25.1 nM

## CUACAUGGGCUCGAUACCAGUCAGCUCUCGCGUCUCUCAGACAUGAGGAUCACCCAUGUUGACCCUUGGCAGCGACGAUGUAGGC
[11]
  apparent Kd: 79.8 nM
[12]
  apparent Kd: 500 nM

## CAAGACAUGAGGAUCACCCAUGUGGUGUACCGAGGACCGGUACGGCCGCCACUCGUUCAUCGGUCGACAAGCUACCCUUCAAGGU
[9]
  apparent Kd: 24.2 nM
[10]
  apparent Kd: 38.7 nM

## CAUGACAUGAGGAUCACCCAUGUAUCCAGUCGAGGACCGGUACGGCCGCCACUCGGUGCCUUCAAAUUUACAGACAGGUGACAGG
[9]
  apparent Kd: 33.7 nM
[10]
  apparent Kd: 22.8 nM

## AGAUCCCUGGUGAGGAUAUGUGAGACAUUCCCAGGACAGAAGGCACAUGAGGAUCACCCAUGUGUUGGGUAAUU
[1]
  apparent Kd: 6.32 nM
[2]
  apparent Kd: 6.65 nM

## GUCACACAGUAGGAUACCAGCGUGGCUUAUCCCUGAUCGUACAUGAGGAUCACCCAUGUCCGCCCUUGGCAGCCUCCUGCUCGGA
[11]
  apparent Kd: 12.7 nM
[12]
  apparent Kd: 34.5 nM

## CACAUGAGGAUCACCCAUGUCGCGGUGUGACCGAUACUCGAAUAGGAUAUGCUUGACACUUCGUGGCAGAAGGAUUGAGGUUCG
[1]
  apparent Kd: 76.6 nM
[2]
  apparent Kd: 54.9 nM

## UUGAAACAUGAGGAUCACCCAUGUCAGGAUAUCUUAACCCACUUACGCGAGUGUAGCCAGAGAAGGGACAGCGG
[1]
  apparent Kd: 12.1 nM
[2]
  apparent Kd: 17.4 nM

## AGGACAUGAGGAUCACCCAUGUGAUGACAUUUCCUAGAACCGAAGGAUAUGCAAACGGAACCCGCGCAGAAGGUCGCUAACCUU
[1]
  apparent Kd: 57.5 nM
[2]
  apparent Kd: 42.5 nM

## CAUAUCAAUUCAGGAUAUUCUGUUUAAUACAUGAGGAUCACCCAUGUCCUCCAAAGAUUAGCAAGGAAGAAGGGAAGUAAACAG
[1]
  apparent Kd: 82.2 nM
[2]
  apparent Kd: 69 nM

## UGUCGUAAAGGAUAUACAUGAGGAUCACCCAUGUCGGCCGUUAGGCCGUAAGGUGUGCGUAGAAGGUUACAUUG
[1]
  apparent Kd: 191 nM
[2]
  apparent Kd: 149 nM

## UCAGAUGUGAAGGAUAUUCCGCGAGCAGCUACGGAAGAAGGUCAAACAUGAGGAUCACCCAUGUGUCUCCCGGG
[1]
  apparent Kd: 14.4 nM
[2]
  apparent Kd: 22.4 nM

## ACCGAUCGAGGAUAUACAGAACAAAAGAACAUGACGAAGAAACAUGAGGAUCACCCAUGUAGAAGGCGAAAAGA
[1]
  apparent Kd: 8.58 nM
[2]
  apparent Kd: 9.05 nM
